Consider one compound from ChEMBL document CHEMBL4342471, “Discovery of Thieno[2,3-d]pyrimidine-Based Hydroxamic Acid Derivatives as Bromodomain-Containing Protein 4/Histone Deacetylase Dual Inhibitors Induce Autophagic Cell Death in Colorectal Carcinoma Cells” (J Med Chem, 2020).

Active and inactive are the calls of the source. The rule behind the calls is not given here. Some results are limits rather than exact numbers.

Data set [1] deals with T1, Bromodomain-containing protein 4 (Homo sapiens, UniProt O60885). As to the kind of experiment: Inhibition of BRD4 in human HCT116 cells assessed as induction of autophagy by measuring decrease in p62 expression at 0.2 to 0.5 uM measured after 24 hrs by Western blot analysis. It counts as cell-based. In general terms: In western blotting, separated proteins are transferred to a membrane and probed.

Data set [2] addresses Histone deacetylase 5 (Homo sapiens, UniProt Q9UQL6). Put plainly: Inhibition of HDAC5 (unknown origin) using biotinylated histone H3 KAc peptide (1 to 21 residues) as substrate by HTRF assay. For orientation: TR-FRET usually uses a lanthanide donor and a delayed reading to cut background.
The nature of data set [3]: Toxicity in BALB/cAnNCrl mouse xenografted with human HCT116 cells assessed as effect on heart morphological changes at 15 to 30 mg/kg, po administered on day 1 to day 19 measured on day 19 by hematoxylin and eosin staining based assay. In kind it is organism-based. As to conditions: in vivo. The gist of the method: (§1)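 HCT-116 xenograft mice dosed orally at 15 or 30 mg/kg for 19 days, saline as vehicle control; body weights tracked, and main organs sectioned and H&E-stained at study end.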
(In general: In xenograft studies the graft and the host belong to different species.)

The subject of data set [4] is HCT-116. As to the kind of experiment: Antitumor activity against human HCT116 cells xenografted in orally dosed BALB/cAnNCrl mouse assessed as reduction in tumor volume administered on day 1 to day 19 relative to control. In kind it is functional, organism-based. Summed up:
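HCT-116 xenografts in mice were given the test agent orally at 15 or 30 mg/kg, with a saline control group, over 19 days. Tumor volume was followed during treatment and tumors were weighed at the end. Body weight was monitored. Inhibition is expressed as treatment-to-control (T/C) ratio.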

The target of data set [5] is T1, Bromodomain-containing protein 4. As to the kind of experiment: Inhibition of BRD4 in human HCT116 cells transfected with ATG5 siRNA assessed as activation of AMPK-alpha at 0.5 uM by Western blot analysis. It counts as cell-based. Summed up: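 HCT-116 cells first transfected with ATG5 siRNA or scramble siRNA; after silencing, exposed to 0.5 µM test agent or normal saline, then ATG5, AMPKα, p-AMPKα, p62 and LC3 protein assessed by western blot.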

Data set [6] concerns the target Histone deacetylase 3 (Homo sapiens, UniProt O15379). As to the kind of experiment: Inhibition of HDAC3 (unknown origin) using biotinylated histone H3 KAc peptide (1 to 21 residues) as substrate by HTRF assay.
Data set [7] has as its system HCT-116. Put plainly: Effect on histone H3 expression level in human HCT116 cells at 0.2 to 0.5 uM measured after 24 hrs by Western blot analysis. In kind it is functional, cell-based.
The test system of data set [8] is HCT-116. Put plainly: Inhibition of colony formation in human HCT116 cells at 0.2 to 0.5 uM incubated for 24 hrs. In kind it is functional, cell-based. Summed up: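 HCT-116 colony formation assessed after treatment at 0.2 or 0.5 µM.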
Data set [9] deals with HCT-116. As to the kind of experiment: Cytotoxicity against human HCT116 cells assessed as reduction in cell viability at 0.5 uM incubated for 24 to 48 hrs in presence of 500 uM type 3 PI3K inhibitor, 3-MA by MTT assay. It counts as functional, cell-based. The gist of the method: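 HCT-116 viability was read by MTT after treatment with 0.5 μM compound, with or without the autophagy inhibitor 3-MA at 500 μM.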

The subject of data set [10] is HCT-116. Put plainly: Induction of apoptosis in human HCT116 cells assessed as apoptotic cells at 0.5 uM by Annexin-V FITC/propidium iodide staining-based flow cytometry (reference value: 6.3 +/- 0.4 %). In kind it is functional.
The nature of data set [11]: Toxicity in BALB/cAnNCrl mouse xenografted with human HCT116 cells assessed as effect on spleen morphological changes at 15 to 30 mg/kg, po administered on day 1 to day 19 measured on day 19 by hematoxylin and eosin staining based assay. It counts as organism-based. As to conditions: in vivo. Summed up: as §1
Data set [12] is described as follows: Toxicity in BALB/cAnNCrl mouse xenografted with human HCT116 cells assessed as effect on lung morphological changes at 15 to 30 mg/kg, po administered on day 1 to day 19 measured on day 19 by hematoxylin and eosin staining based assay. In kind it is organism-based. To be noted: in vivo. The gist of the method:
as §1

Data set [13] deals with HCT-116. Put plainly: Induction of apoptosis in human HCT116 cells assessed as necrotic cells at 0.5 uM by Annexin-V FITC/propidium iodide staining-based flow cytometry (reference value: 0.304 %). In kind it is functional.
Data set [14] has as its system Mus musculus. As to the kind of experiment: Increase in phosphorylated STAT3 expression in tumor tissue of BALB/cAnNCrl mouse xenografted with human HCT116 cells at 15 to 30 mg/kg, po administered on day 1 to day 19 measured on day 19 by immunohistochemical analysis. It counts as functional, organism-based. Summed up: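 HCT-116 xenograft mice were dosed orally at 15 or 30 mg/kg, or 30 mg/kg for reference agents, for 19 days, with vehicle or saline controls. Tumor sections were stained for Ki-67, c-Myc, Ac-H3, BRD4, LC3-II, LIFR and p-STAT3 by immunohistochemistry, and TUNEL staining was used as the apoptosis marker.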

The species named for data set [15] is Homo sapiens. As to the kind of experiment: Inhibition of BRD4/HDAC in human HCT116 cells assessed as increase in OSM mRNA level at 0.5 uM after 24 hrs by RT-PCR analysis. In kind it is cell-based. Summed up:
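HCT-116 cells incubated 24 h with test agent (0.5 µM, 2.0 µM or 10 µM depending on compound); IL6, OSM, LIF and CTF1 mRNA levels then quantified.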

The target of data set [16] is Histone deacetylase 11 (Homo sapiens, UniProt Q96DB2). Put plainly: Inhibition of HDAC11 (unknown origin) using biotinylated histone H3 KAc peptide (1 to 21 residues) as substrate by HTRF assay.
Histone deacetylase 11, sequence (Q96DB2 whole entry, the tested form may be a part): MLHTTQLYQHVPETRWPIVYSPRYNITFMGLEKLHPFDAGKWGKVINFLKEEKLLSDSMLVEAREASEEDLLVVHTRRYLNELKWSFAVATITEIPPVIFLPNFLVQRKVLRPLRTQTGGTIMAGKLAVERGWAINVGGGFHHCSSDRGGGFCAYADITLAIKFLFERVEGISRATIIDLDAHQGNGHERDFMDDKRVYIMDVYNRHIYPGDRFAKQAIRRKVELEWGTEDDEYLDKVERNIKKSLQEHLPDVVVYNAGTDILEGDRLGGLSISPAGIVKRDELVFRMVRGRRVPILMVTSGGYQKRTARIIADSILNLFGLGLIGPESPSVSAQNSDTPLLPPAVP
The target of data set [17] is T1, Bromodomain-containing protein 4. As to the kind of experiment: Inhibition of human recombinant His-tagged BRD4 BD2 domain using H-SGRGK(Ac)GGK(Ac)GLGK-(Ac)GGAK(Ac)RHRK(Biotin)-OH as substrate preincubated with enzyme for 30 mins followed by substrate addition measured after 30 mins by AlphaScreen assay.
The target of data set [18] is Histone deacetylase 9 (Homo sapiens, UniProt Q9UKV0). Put plainly: Inhibition of HDAC9 (unknown origin) using biotinylated histone H3 KAc peptide (1 to 21 residues) as substrate by HTRF assay.
Histone deacetylase 9, sequence (Q9UKV0 whole entry, the tested form may be a part): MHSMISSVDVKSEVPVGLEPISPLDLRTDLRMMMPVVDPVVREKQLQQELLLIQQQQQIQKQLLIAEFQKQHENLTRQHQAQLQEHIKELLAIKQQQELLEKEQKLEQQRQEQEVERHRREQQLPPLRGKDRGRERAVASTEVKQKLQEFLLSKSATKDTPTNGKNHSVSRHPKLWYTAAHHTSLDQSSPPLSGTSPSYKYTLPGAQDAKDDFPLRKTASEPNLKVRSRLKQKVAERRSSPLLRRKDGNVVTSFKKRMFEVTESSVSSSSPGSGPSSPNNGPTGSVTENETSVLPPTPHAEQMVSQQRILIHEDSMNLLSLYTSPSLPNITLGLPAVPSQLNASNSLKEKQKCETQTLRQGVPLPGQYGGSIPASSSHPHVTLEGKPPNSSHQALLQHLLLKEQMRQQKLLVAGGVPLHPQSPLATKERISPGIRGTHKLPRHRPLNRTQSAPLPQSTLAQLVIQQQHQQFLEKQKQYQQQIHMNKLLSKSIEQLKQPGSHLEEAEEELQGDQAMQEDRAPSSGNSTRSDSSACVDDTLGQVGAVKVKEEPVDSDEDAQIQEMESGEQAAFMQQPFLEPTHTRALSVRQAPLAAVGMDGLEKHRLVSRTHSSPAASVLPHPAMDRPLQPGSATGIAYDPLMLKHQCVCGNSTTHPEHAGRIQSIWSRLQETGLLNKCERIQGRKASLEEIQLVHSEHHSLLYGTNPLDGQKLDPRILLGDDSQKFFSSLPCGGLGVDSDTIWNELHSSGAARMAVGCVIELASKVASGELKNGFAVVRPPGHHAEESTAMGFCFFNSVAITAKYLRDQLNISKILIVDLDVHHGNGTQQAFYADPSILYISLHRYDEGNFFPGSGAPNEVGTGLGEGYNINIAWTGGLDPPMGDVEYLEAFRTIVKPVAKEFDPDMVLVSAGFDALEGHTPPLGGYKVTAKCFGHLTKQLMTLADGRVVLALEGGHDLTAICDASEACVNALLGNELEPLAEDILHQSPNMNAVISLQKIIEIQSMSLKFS
Data set [19] in a line: Tmax in Sprague-Dawley rat at 30 mg/kg, iv administered as bolus dose measured up to 1440 mins by UPLC-QTOF/MS analysis. It counts as ADME, organism-based. As to conditions: in vivo.
The target of data set [20] is Histone deacetylase 8 (Homo sapiens, UniProt Q9BY41). Put plainly: Inhibition of HDAC8 (unknown origin) using biotinylated histone H3 KAc peptide (1 to 21 residues) as substrate by HTRF assay.
Histone deacetylase 8, sequence (Q9BY41 whole entry, the tested form may be a part): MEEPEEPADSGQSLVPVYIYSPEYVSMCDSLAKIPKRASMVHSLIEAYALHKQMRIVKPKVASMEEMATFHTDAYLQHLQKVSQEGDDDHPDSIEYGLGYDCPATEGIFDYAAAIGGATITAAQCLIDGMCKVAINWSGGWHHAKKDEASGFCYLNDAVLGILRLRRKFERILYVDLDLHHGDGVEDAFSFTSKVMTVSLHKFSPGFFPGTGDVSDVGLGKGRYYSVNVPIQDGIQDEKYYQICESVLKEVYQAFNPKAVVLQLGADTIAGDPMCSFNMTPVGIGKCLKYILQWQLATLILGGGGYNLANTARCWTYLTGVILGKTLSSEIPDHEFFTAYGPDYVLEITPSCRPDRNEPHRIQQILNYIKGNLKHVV
In data set [21] the test system is HT-29. As to the kind of experiment: Cytotoxicity against human HT-29 cells assessed as reduction in cell viability. It counts as functional, cell-based. The gist of the method: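 Antiproliferative IC50 values were measured by MTT assay across a panel of colorectal carcinoma cell lines and normal colorectal epithelial cells.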

Histone deacetylase 3, sequence (O15379 whole entry, the tested form may be a part): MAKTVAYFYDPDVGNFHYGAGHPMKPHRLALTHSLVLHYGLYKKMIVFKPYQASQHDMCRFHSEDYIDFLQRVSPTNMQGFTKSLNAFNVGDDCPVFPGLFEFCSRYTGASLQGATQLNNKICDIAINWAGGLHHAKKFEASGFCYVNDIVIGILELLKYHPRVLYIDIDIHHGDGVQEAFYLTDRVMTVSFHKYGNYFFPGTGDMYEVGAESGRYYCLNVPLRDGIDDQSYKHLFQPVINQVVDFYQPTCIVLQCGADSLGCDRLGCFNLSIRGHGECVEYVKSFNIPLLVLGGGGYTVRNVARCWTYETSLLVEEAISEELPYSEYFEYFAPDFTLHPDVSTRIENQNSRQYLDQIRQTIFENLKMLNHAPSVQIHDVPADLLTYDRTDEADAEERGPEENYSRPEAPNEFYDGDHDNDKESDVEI
Histone deacetylase 5, sequence (Q9UQL6 whole entry, the tested form may be a part): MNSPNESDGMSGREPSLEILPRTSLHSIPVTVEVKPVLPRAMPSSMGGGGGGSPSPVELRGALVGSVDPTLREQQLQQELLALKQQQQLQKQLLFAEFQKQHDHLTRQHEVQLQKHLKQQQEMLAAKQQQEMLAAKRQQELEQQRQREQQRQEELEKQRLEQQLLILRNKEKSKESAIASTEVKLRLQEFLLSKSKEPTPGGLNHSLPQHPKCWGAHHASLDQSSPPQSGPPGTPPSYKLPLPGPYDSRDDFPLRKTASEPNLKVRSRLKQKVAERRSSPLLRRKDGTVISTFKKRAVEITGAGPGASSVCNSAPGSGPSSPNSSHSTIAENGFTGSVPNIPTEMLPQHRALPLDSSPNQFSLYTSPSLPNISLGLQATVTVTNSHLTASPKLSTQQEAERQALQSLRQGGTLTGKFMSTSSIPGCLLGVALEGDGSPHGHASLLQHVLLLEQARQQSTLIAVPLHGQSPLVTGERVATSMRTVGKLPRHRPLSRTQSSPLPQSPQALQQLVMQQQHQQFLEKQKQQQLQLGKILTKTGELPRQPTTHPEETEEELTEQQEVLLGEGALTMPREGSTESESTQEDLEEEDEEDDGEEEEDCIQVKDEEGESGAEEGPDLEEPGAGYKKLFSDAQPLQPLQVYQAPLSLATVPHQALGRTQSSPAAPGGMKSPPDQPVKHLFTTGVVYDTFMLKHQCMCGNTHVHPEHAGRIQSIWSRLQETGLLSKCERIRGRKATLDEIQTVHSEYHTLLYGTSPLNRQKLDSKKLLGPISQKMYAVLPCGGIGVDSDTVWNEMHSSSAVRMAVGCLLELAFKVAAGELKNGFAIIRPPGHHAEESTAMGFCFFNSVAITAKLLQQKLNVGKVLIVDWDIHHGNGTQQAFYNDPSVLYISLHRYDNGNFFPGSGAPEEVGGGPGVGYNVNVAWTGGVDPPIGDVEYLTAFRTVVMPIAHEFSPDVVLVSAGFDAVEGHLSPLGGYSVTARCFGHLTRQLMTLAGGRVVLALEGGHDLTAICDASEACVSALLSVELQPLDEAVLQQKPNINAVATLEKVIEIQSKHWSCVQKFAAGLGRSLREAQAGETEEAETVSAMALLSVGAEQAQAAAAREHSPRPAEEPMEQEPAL

Turning to `Cc1cc(-c2nc3sc4c(c3c(=O)[nH]2)CCN(C)C4)cc(C)c1OCCCCCC(=O)NO`, the inhibition entry in data set [1], in [5], in data set [8] and in [15] was “Active” in each case. Moreover, the IC50 in [2] is above 10 µM; in [6], 0.075 µM; in data set [16], above 10 µM; in data set [17], 2.05 µM; in data set [18] it was above 10 µM; in data set [20] it was 0.167 µM. In addition, the Activity entry is “Non-Toxic” in [3]; “Dose-dependent effect” in data set [4]; 45.3% in data set [10]; “Non-Toxic” in [11]; “Non-Toxic” in data set [12]; 9.75% in data set [13]. Besides, the outcome in [7], in [9] and in data set [14] was inactive. Further, in data set [19], the Tmax is 7.2 min. For the same compound, the outcome in data set [21] was Active.

By IC50 is commonly meant the concentration needed to halve the response being measured. What is called Tmax is the time at which the peak concentration occurs.
